A short description of experiment [1]: Binding affinity to GC-rich FAM-GCGCAGATTTTCTGCGC-TAMRA DNA (unknown origin) assessed as change in melting temperature at 1 uM by FRET assay. In short, it runs like this:
(§1)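 Fam/Tamra-labelled hairpins, 400 nM in 50 mM potassium cacodylate pH 7.4, annealed at 85 °C for 5 min, cooled over 5 h, then mixed 1:1 with ligand diluted from DMSO stock; ligand 1 μM, 24 h incubation. Fluorescence (excitation 450−495, emission 515−545 nm) read every 0.5 °C from 30−100 °C; Tm from first-derivative maximum of smoothed curves, ΔTm versus blank.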

The nature of experiment [2]: Binding affinity to AT-rich FAM-TATAAGATTTTCTTATA-TAMRA DNA (unknown origin) assessed as change in melting temperature at 1 uM by FRET assay. The method in brief: as §1
Experiment [3] is described as follows: Selectivity ratio of deltaTm for GC-rich FAM-GCGCAGATTTTCTGCGC-TAMRA DNA (unknown origin) to deltaTm for AT-rich FAM-TATAAGATTTTCTTATA-TAMRA DNA (unknown origin). The method in brief:
as §1

Another experiment relates to A-431. Put plainly: Cytotoxicity against human A431 cells after 96 hrs by MTT assay. The class given is functional, cell-based. The conditions noted are these: A-431, 96 h. The method in brief:
(§2)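 Adherent cells were grown at 37 °C in 5% CO2 in DMEM or MEM with 10% FBS, L-glutamine, nonessential amino acids and hydrocortisone, then seeded to 30–40% confluence. Compounds were dissolved in water at up to 100 μM, serially diluted tenfold and added for 96 h of continuous exposure. MTT absorbance was read at 570 nm, and IC50 was taken from dose–response analysis.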

The next experiment has as its system A549. The experiment can be described thus: Cytotoxicity against human A549 cells after 96 hrs by MTT assay. The format is functional, cell-based. The conditions noted are these: A549, 96 h. In short, it runs like this: as §2
In general terms: Formazan colour is commonly taken as a measure of viable cells.

In another experiment the test system is WI-38. Put plainly: Cytotoxicity against human WI38 cells after 96 hrs by MTT assay. The format is cell-based. The conditions noted are these: WI-38, 96 h. The method in brief:
as §2

Another experiment relates to MCF7. The experiment can be described thus: Cytotoxicity against human MCF7 cells after 96 hrs by MTT assay. The format is functional, cell-based. Conditions: MCF7, 96 h. In short, it runs like this: as §2
A further experiment relates to MDA-MB-231. The experiment can be described thus: Cytotoxicity against human MDA-MB-231 cells after 96 hrs by MTT assay. The format is functional, cell-based. The conditions noted are these: MDA-MB-231, 96 h. The method in brief:
as §2

Another experiment has as its system MIA PaCa-2. The experiment can be described thus: Cytotoxicity against human MIAPaCa2 cells after 96 hrs by MTT assay. The format is functional, cell-based. Conditions: MIA PaCa-2, 96 h. In short, it runs like this: as §2
A short description of experiment [4]: Cytotoxicity against human primary CLL cells after 96 hrs by annexin V/propidium iodide staining-based FACS flow cytometric analysis. The class given is functional, cell-based. In short, it runs like this:
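Freshly isolated peripheral blood CLL cells at 1 × 10^6/mL were cultured in RPMI with penicillin, streptomycin and 10% FCS at 37 °C in 5% CO2. Serial dilutions of compound from DMSO stocks were added, with drug-free control cultures. Apoptosis was measured by annexin V/propidium iodide flow cytometry, in duplicate. LD50 came from sigmoidal curves of log concentration against percentage apoptosis.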

The test system of another experiment is A2780. Put plainly: Cytotoxicity against human A2780 cells after 96 hrs by MTT assay. The format is functional, cell-based. The conditions noted are these: A2780, 96 h. The method in brief: as §2
The nature of experiment [5]: Binding affinity to GC-rich GCGC-AGA-TTT-TCT-GCGC DNA (unknown origin) after 5 mins by HPLC-MS analysis (reference value: 12 %).
The nature of experiment [6]: Binding affinity to AT-rich TATA-AGA-TTT-TCT-TATA DNA (unknown origin) after 5 mins by HPLC-MS analysis (reference value: 70 %).

For orientation: ΔTm means the shift of the melting midpoint relative to a reference. In general, IC50 refers to the concentration at which inhibition is half-maximal. Higher therefore signals weaker potency. For the molecule `COC(=O)c1cc(NC(=O)c2cc(NC(=O)c3cc(-c4ccc(NC(=O)CCCOc5cc6c(cc5OC)C(=O)N5CCC[C@H]5C=N6)cc4)cn3C)cn2C)cn1C`, the ΔTm in [1] came to 4.3 °C; in [2] it was 3.2 °C. In addition, the Ratio in [3] came out at 1.34. In addition, the IC50 is 0.86 nM in the experiment on A-431; 2.3 nM in the experiment on A549; 41.3 nM in the experiment with WI-38; 0.31 nM with MCF7; 0.59 nM with MDA-MB-231; 0.31 nM in the experiment on MIA PaCa-2. Besides, the IC50 amounted to 0.96 nM in experiment [4] and 0.24 nM with A2780.

In the case of `COC(=O)c1cc(NC(=O)c2cc(NC(=O)CCCOc3cc4c(cc3OC)C(=O)N3CCC[C@H]3C=N4)cn2C)cn1C`, the ΔTm in experiment [1] came to 1.1 °C; in experiment [2], 7.4 °C. Moreover, the Activity in experiment [5] was determined as 12%; in experiment [6], 70%. Besides, the Ratio in experiment [3] is 0.15. The IC50 in the experiment with A-431 worked out at 0.55 nM; with A549, 6.1 nM; in the experiment on WI-38 it was 41.3 nM; in the experiment with MCF7, 0.32 nM; in the experiment with MDA-MB-231 it was 0.12 nM; in the experiment with MIA PaCa-2 it was 2.4 nM. Also, the IC50 was determined as 1.3 nM in experiment [4] and 0.57 nM in the experiment on A2780.

Turning to `COc1cc2c(cc1OCCCC(=O)O)N=C[C@@H]1CCCN1C2=O`, the figures for the ΔTm in [1] and in experiment [2] were 0.2 °C and 0.4 °C, respectively. For the same molecule, the Ratio in experiment [3] is 0.5. Besides, the IC50 is 1090 nM in the experiment on A-431; 1500 nM in the experiment on A549; 4660 nM in the experiment on WI-38; 702 nM in the experiment with MCF7; 1670 nM in the experiment with MDA-MB-231; 1560 nM in the experiment with MIA PaCa-2. For the same molecule, the IC50 was above 20000 nM in experiment [4] and 3760 nM in the experiment on A2780.

Regarding `COC(=O)c1cc(-c2ccc(NC(=O)CCCOc3cc4c(cc3OC)C(=O)N3CCC[C@H]3C=N4)cc2)cn1C`, the ΔTm in experiment [1] amounted to 3.9 °C; in experiment [2], 0.3 °C. The Activity in experiment [5] was found to be 67%; in experiment [6], 3%. In experiment [3], the Ratio is 13. In addition, the 50% inhibitory concentration (IC50) with A-431 was 2.31 nM; in the experiment on A549 it was 7.5 nM; with WI-38 it was 160 nM; in the experiment on MCF7, 1.91 nM; with MDA-MB-231, 2.11 nM; in the experiment with MIA PaCa-2 it was 1.2 nM. In addition, the results for the IC50 (in experiment [4]; in the experiment with A2780) were 6.2 nM and 1.87 nM, respectively.

Take `COC(=O)c1cc(-c2ccc(NC(=O)c3cc(-c4ccc(NC(=O)CCCOc5cc6c(cc5OC)C(=O)N5CCC[C@H]5C=N6)cc4)cn3C)cc2)cn1C`: the ΔTm in experiment [1] is 3.6 °C; in experiment [2], 0.8 °C. In addition, in experiment [3], the Ratio was found to be 3.6. Further, the IC50 with A-431 was 2.91 nM; in the experiment on A549, 0.54 nM; with WI-38, 159 nM; in the experiment on MCF7, 0.9 nM; in the experiment on MDA-MB-231 it was 0.46 nM; in the experiment on MIA PaCa-2 it was 0.35 nM. In addition, the IC50 in experiment [4] is 4.7 nM; with A2780, 0.56 nM.

`COC(=O)c1cc(NC(=O)c2cc(-c3ccc(NC(=O)CCCOc4cc5c(cc4OC)C(=O)N4CCC[C@H]4C=N5)cc3)cn2C)cn1C`: the ΔTm in experiment [1] came to 3.1 °C; in [2], 2.1 °C. Besides, the Ratio in experiment [3] amounted to 1.48. Moreover, the IC50 in the experiment on A-431 was determined as 4.6 nM; in the experiment on A549 it was 0.019 nM; in the experiment on WI-38 it was 426 nM; in the experiment with MCF7, 1.7 nM; in the experiment with MDA-MB-231, 2.7 nM; with MIA PaCa-2, 0.34 nM. The concentration for half-maximal inhibition (IC50) in [4] is 2.1 nM; in the experiment on A2780, 0.96 nM.

Consider `COC(=O)c1nc(NC(=O)c2cc(NC(=O)c3cc(-c4ccc(NC(=O)CCCOc5cc6c(cc5OC)C(=O)N5CCC[C@H]5C=N6)cc4)cn3C)cn2C)cn1C`, for which the ΔTm in experiment [1] amounted to 5.8 °C; in experiment [2], 3.4 °C. Further, in [3], the Ratio stood at 1.7. Also, the IC50 came out at 0.064 nM with A-431; 0.45 nM with A549; 65.6 nM in the experiment on WI-38; 0.075 nM in the experiment with MCF7; 0.015 nM in the experiment with MDA-MB-231; 0.25 nM in the experiment with MIA PaCa-2. Also, the values for the IC50 (in [4]; in the experiment with A2780) were 0.037 nM and above 20000 nM, respectively.

For the molecule `CCOC(=O)c1nc(NC(=O)c2cc(-c3ccc(NC(=O)CCCOc4cc5c(cc4OC)C(=O)N4CCC[C@H]4C=N5)cc3)cn2C)cn1C`, the ΔTm was found to be 2.8 °C in [1] and 0.5 °C in [2]. Moreover, the Ratio in [3] turned out to be 5.6. Further, the IC50 in the experiment on A-431 is 0.19 nM; with A549 it was 0.47 nM; in the experiment with WI-38, 1240 nM; in the experiment with MCF7 it was 0.37 nM; in the experiment on MDA-MB-231 it was 0.45 nM; in the experiment on MIA PaCa-2 it was 0.11 nM. In addition, the IC50 in experiment [4] is 3 nM; in the experiment on A2780 it was 0.15 nM.

In the case of `COC(=O)c1cc(-c2ccc(N)cc2)cn1C`, the 50% inhibitory concentration (IC50) in the experiment on A-431, in the experiment with A549, in the experiment on WI-38, in the experiment on MCF7, in the experiment on MDA-MB-231 and in the experiment with MIA PaCa-2 was above 20000 nM in each case. Further, the IC50 (in experiment [4]; in the experiment on A2780) was above 20000 nM in each case.

The values are drawn from ChEMBL document CHEMBL2321778, “GC-targeted C8-linked pyrrolobenzodiazepine-biaryl conjugates with femtomolar in vitro cytotoxicity and in vivo antitumor activity in mouse models” (J Med Chem, 2013).
